Published values from different studies.
NPY2R: Neuropeptide Y receptor type 2 (NPY2R, Homo sapiens, UniProt P49146)
Rock2: Rho-associated protein kinase 2 (Rock2, Rattus norvegicus, UniProt Q62868)
PTGS2: Prostaglandin G/H synthase 2 (PTGS2, Homo sapiens, UniProt P35354)
CHRM3: Muscarinic acetylcholine receptor M3 (CHRM3, Homo sapiens, UniProt P20309)

SMILES	target	effect on	mode	method	cells	concentration	inhibition
CC(CN(C)C)C(Oc1cccc2ccccc12)c1cccs1 (stereo not shown)	Sigma intracellular receptor 2 (TMEM97, Homo sapiens, UniProt Q5BJF2)	ligand displacement		radioligand		10 µM	-4.5%
O=C(Nc1ccc(S(=O)(=O)N2CCC(Cl)CC2)cc1)c1ccc([N+](=O)[O-])o1	NPY2R	ligand displacement		radioligand		10 µM	4%
Cc1ccc(Nc2nccc(N(C)c3ccc4c(C)n(C)nc4c3)n2)cc1S(N)(=O)=O	Rock2	enzyme activity	inhibitor			0.3 µM	11%
COc1cc(-c2cc(=O)c3c(O)cc(O)cc3o2)ccc1O	PTGS2	enzyme activity	inhibitor			7.81 µg/mL	58.6%
COc1cc(NC(C)=O)c(Cl)cc1C(=O)Nc1nccs1	CHRM3	cell-free assay				10 µM	-22.1%
COc1cc([C@H]2OC[C@H]3[C@@H]2CO[C@@H]3c2cc(OC)c(O)c(OC)c2)cc(OC)c1O	PTGS2	enzyme activity	inhibitor			0.98 µg/mL	49.3%
CNC(=O)c1cc(Oc2ccc(NC(=O)Nc3ccc(Cl)c(C(F)(F)F)c3)cc2)ccn1	Rock2	enzyme activity	inhibitor			10 µM	44%
CCN1CCN(Cc2ccc(NC(=O)c3ccc(C)c(Oc4ccnc5[nH]ccc45)c3)cc2C(F)(F)F)CC1	Inositol-tetrakisphosphate 1-kinase (Homo sapiens, UniProt Q13572)	target engagement in cells	inhibitor	chemoproteomics	Huh-7	10 µM	-35.5%
Oc1ccc2ccccc2n1	Serum paraoxonase/arylesterase 1 (PON1, Homo sapiens, UniProt P27169)	enzyme activity	inhibitor			20 µM	84%
CN(C)C1CCN(CC#Cc2nn(C3CCCC3)c3nc(NCc4ccccc4)ncc23)C1 (stereo not shown)	Dual specificity tyrosine-phosphorylation-regulated kinase 1A (DYRK1A, Homo sapiens, UniProt Q13627)	enzyme activity	inhibitor	FRET		0.1 µM	4%
COc1ccc(CCC(C)N2CCc3cc(OC)c(OC)cc3C2)cc1 (stereo not shown)	Sigma non-opioid intracellular receptor 1 (SIGMAR1, Cavia porcellus, UniProt Q60492)	ligand displacement		radioligand		0.1 µM	11%
C=C[C@@]1(C)C=C2CC[C@@H]3[C@](C)(CCC[C@@]3(C)C(=O)O)[C@H]2CC1	PTGS2	enzyme activity	inhibitor			0.98 µg/mL	15.2%
O=C(c1ccc(Cl)cc1)N(Cc1ccccc1)C1CCCCC1	CHRM3	cell-free assay				10 µM	-7.8%
O=C1N=C(N2CCCCN2)S/C1=C\c1ccc(F)cc1O	5-hydroxytryptamine receptor 1B (Htr1b, Rattus norvegicus, UniProt P28564)	ligand displacement		radioligand		10 µM	< 10%
COc1ccc(-c2cc(=O)c3c(O)cc(O[C@@H]4O[C@H](CO)[C@@H](O)[C@H](O)[C@H]4O)cc3o2)cc1O	PTGS2	enzyme activity	inhibitor			7.81 µg/mL	100%
CCN(Cc1ccccc1C(F)(F)F)C(=O)C1CCN(S(=O)(=O)c2ccc3[nH]ncc3c2)CC1	NPY2R	ligand displacement		radioligand		10 µM	3%
